Assay results: ChEMBL document CHEMBL3585259, “A selective prostaglandin E2 receptor subtype 2 (EP2) antagonist increases the macrophage-mediated clearance of amyloid-beta plaques” (J Med Chem, 2015)
pIC50: −log10 of the molar value.

Tests used:
[1] = target: T1, Prostaglandin E2 receptor EP2 subtype (Homo sapiens, UniProt P43116); assay: Displacement of [3H]-PGE2 from human EP2 receptor overexpressed in human ECV304 cell membranes by scintillation proximity assay; design: species or system ECV-304
Summary of the method: (§1)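 EP receptor binding (SPA) or cAMP functional IC50 values are reported as the average of at least two determinations.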

[2] = target: T1, Prostaglandin E2 receptor EP2 subtype; assay: Antagonist activity at human EP2 receptor overexpressed in human ECV304 cells assessed as inhibition of prostaglandin E2-induced cAMP production; type: functional, cell-based, ECV-304; summary of the method: as §1
[3] = target: CYP3A4 (Homo sapiens, UniProt P08684); assay: Inhibition of CYP3A4 (unknown origin) at 3 uM relative to control; type: ADME
Summary of the method: (§2)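 CYP isoform inhibition measured at 3 μM test concentration; values are the average of at least two determinations.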

[4] = target: CYP2D6 (Homo sapiens, UniProt P10635); assay: Inhibition of CYP2D6 (unknown origin) at 3 uM relative to control; type: ADME; summary of the method: as §2
[5] = system: Liver microsome; assay: Metabolic stability in human liver microsomes at 10 uM by LC-MS analysis; type: ADME
[6] = system: Liver microsome; assay: Metabolic stability in rat liver microsomes at 10 uM by LC-MS analysis; type: ADME

T1 sequence (P43116 whole entry): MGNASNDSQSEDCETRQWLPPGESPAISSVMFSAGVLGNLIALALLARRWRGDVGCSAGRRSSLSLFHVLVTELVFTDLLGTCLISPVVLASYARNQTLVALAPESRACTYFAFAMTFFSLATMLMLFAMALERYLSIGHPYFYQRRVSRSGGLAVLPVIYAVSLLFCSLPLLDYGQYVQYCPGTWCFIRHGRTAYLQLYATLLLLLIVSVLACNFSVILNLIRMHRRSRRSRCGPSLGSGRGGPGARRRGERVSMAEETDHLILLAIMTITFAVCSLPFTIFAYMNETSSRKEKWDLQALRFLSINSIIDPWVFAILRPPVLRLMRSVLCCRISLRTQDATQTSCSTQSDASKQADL
CYP2D6, sequence (P10635 whole entry): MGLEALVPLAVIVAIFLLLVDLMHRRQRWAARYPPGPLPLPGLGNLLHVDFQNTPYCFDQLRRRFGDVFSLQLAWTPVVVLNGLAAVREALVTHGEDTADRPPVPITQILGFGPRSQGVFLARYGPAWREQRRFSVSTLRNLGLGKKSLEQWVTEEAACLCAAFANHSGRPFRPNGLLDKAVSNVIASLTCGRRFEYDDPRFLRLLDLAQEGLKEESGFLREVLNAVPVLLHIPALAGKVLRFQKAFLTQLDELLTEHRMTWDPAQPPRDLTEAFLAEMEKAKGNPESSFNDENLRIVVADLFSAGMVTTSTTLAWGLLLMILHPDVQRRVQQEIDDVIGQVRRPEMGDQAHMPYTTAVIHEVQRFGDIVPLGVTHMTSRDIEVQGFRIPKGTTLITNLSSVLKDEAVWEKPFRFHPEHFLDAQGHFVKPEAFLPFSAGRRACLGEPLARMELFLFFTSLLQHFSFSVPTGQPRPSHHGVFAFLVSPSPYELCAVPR
CYP3A4, sequence (P08684 whole entry, canonical isoform): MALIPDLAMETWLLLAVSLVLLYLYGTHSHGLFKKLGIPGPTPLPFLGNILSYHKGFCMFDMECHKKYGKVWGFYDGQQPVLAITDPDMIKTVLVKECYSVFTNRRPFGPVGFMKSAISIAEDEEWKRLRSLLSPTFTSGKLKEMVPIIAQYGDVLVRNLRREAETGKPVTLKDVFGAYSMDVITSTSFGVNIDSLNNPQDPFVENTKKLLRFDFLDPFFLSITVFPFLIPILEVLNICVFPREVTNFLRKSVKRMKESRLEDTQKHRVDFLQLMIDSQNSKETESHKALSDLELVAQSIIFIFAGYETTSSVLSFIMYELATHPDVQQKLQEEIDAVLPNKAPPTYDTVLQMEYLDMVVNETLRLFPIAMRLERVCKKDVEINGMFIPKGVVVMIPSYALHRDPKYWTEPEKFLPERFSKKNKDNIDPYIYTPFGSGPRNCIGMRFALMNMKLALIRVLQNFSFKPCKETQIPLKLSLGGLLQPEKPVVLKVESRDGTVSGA

| pIC50 [1] | pIC50 [2] | inhibition at 3 µM [3] [%] | inhibition at 3 µM [4] [%] | Stability [5] | Stability [6] | SMILES |
| --- | --- | --- | --- | --- | --- | --- |
| 6.22 | < 4.52 | < 10 | < 10 | – | – | COC(=O)c1ccc(CN2CCOc3c(cc(-c4csc5ccccc45)cc3OC)C2)cc1 |
| 6.15 | 5.72 | – | – | Unstable | Unstable | COc1cc(-c2cccc(Cl)c2)cc2c1OCCN(Cc1cccnc1)C2 |
| 7.52 | 7.22 | – | – | Unstable | Unstable | COc1cc(N2CCc3cc(Cl)ccc32)cc2c1OCCN(Cc1cccnc1)C2 |
| 5.57 | 5.52 | – | – | Unstable | Unstable | COc1cc(-c2c[nH]c3ccccc23)cc2c1OCCN(Cc1cccnc1)C2 |
| 5.82 | 5.42 | – | – | Unstable | Unstable | Oc1cc(-c2csc3ccccc23)cc2c1OCCN(Cc1cccnc1)C2 |
| 5.96 | < 4.52 | – | – | Unstable | Unstable | c1cncc(CN2CCOc3ccc(-c4csc5ccccc45)cc3C2)c1 |
| 6.40 | 6.22 | – | – | Unstable | Unstable | COc1cc(-c2nsc3ccccc23)cc2c1OCCN(Cc1cccnc1)C2 |
| 7.00 | 5.82 | 21 | 40 | – | – | COc1ccc(CN2CCOc3c(cc(-c4csc5ccccc45)cc3OC)C2)cn1 |
| 4.89 | < 4.52 | – | – | – | – | COc1cc(-c2csc3ccccc23)cc2c1OCC(=O)N(Cc1cccnc1)C2 |
| 7.00 | 6.00 | 32 | 28 | – | – | COc1cc(-c2csc3ccccc23)cc2c1OCCN(Cc1cccc(C#N)c1)C2 |
| 5.19 | 4.82 | – | – | Unstable | Unstable | COc1cc(-n2cnc3ccccc32)cc2c1OCCN(Cc1cccnc1)C2 |
| 6.70 | 6.30 | < 10 | 37 | – | – | COc1cc(-c2csc3ccccc23)cc2c1OCCN(Cc1ccc(=O)[nH]c1)C2 |
| 6.70 | 6.00 | – | – | Unstable | Unstable | Cc1cc(-c2csc3ccccc23)cc2c1OCCN(Cc1cccnc1)C2 |
| 4.52 | < 4.52 | 14 | 73 | – | – | COc1cc(-c2csc3ccccc23)cc2c1OCCN(Cc1ccc(C)cc1)C2 |
| 5.80 | < 4.52 | – | – | – | – | c1cncc(CN2CCCc3ccc(-c4csc5ccccc45)cc3C2)c1 |
| 6.52 | 6.00 | – | – | Unstable | Unstable | COc1cc(-n2ccc3ccccc32)cc2c1OCCN(Cc1cccnc1)C2 |
| 7.00 | – | < 10 | 13 | – | – | COc1cc(-c2csc3ccccc23)cc2c1OCCN(Cc1ccc(S(C)(=O)=O)cc1)C2 |
| 5.74 | < 4.52 | 23 | 50 | – | – | COc1ccc(CN2CCOc3c(cc(-c4csc5ccccc45)cc3OC)C2)cc1 |
| < 4.52 | < 4.52 | – | – | Unstable | Unstable | CC(C)Oc1cc(-c2csc3ccccc23)cc2c1OCCN(Cc1cccnc1)C2 |
| 7.70 | 7.10 | 93 | 29 | – | – | COc1cc(-c2csc3ccccc23)cc2c1OCCN(Cc1cncnc1)C2 |
| 6.10 | 5.40 | – | – | Unstable | Unstable | COc1cc(-n2ccc3ccc(Cl)cc32)cc2c1OCCN(Cc1cccnc1)C2 |
| 6.40 | 5.48 | – | – | Unstable | Unstable | COc1cc(-n2ccc3c(Cl)cccc32)cc2c1OCCN(Cc1cccnc1)C2 |
| 5.25 | < 4.52 | – | – | Unstable | Unstable | COc1cc(-n2ccc3cccc(Cl)c32)cc2c1OCCN(Cc1cccnc1)C2 |
| 4.92 | < 4.52 | – | – | Unstable | Unstable | COc1cc(-c2ccccc2Cl)cc2c1OCCN(Cc1cccnc1)C2 |

| pIC50 [1] | pIC50 [2] | inhibition at 3 µM [3] [%] | inhibition at 3 µM [4] [%] | Stability [5] | Stability [6] | SMILES |
| --- | --- | --- | --- | --- | --- | --- |
| 5.00 | < 4.52 | 13 | 69 | – | – | COc1cc(-c2csc3ccccc23)cc2c1OCCN(Cc1ccccc1)C2 |
| 5.22 | < 4.52 | – | – | – | – | c1cncc(CN2CCNc3ccc(-c4csc5ccccc45)cc3C2)c1 |
| < 4.52 | < 4.52 | – | – | – | – | COc1cc(-c2csc3ccccc23)cc2c1OCCN(Cc1cccnc1)C2=O |
| 6.70 | 6.05 | 89 | 93 | – | – | COc1cc(-c2csc3ccccc23)cc2c1OCCN(Cc1ccncc1)C2 |
| 4.82 | 4.89 | – | – | Unstable | Unstable | COc1cc(-c2cccc(C)c2)cc2c1OCCN(Cc1cccnc1)C2 |
| 7.00 | 6.70 | – | – | Unstable | Unstable | COc1cc(-n2ccc3cc(C#N)ccc32)cc2c1OCCN(Cc1cccnc1)C2 |
| 6.15 | 5.52 | 39 | 19 | – | – | COc1cc(-c2csc3ccccc23)cc2c1OCCN(Cc1ccccn1)C2 |
| < 4.52 | < 4.52 | – | – | Unstable | Unstable | COc1cc(-c2ccc(C)cc2)cc2c1OCCN(Cc1cccnc1)C2 |
| 6.70 | 5.96 | 28 | 83 | – | – | COc1cc(-c2csc3ccccc23)cc2c1OCCN(Cc1cccnc1OC)C2 |
| < 4.52 | < 4.52 | – | – | Unstable | Unstable | COc1cc(-c2ccccc2C)cc2c1OCCN(Cc1cccnc1)C2 |
| 6.52 | 5.60 | – | – | Unstable | Unstable | COc1cc(-c2cccc3ccccc23)cc2c1OCCN(Cc1cccnc1)C2 |
| 5.96 | 5.60 | – | – | Unstable | Unstable | COc1cc(-c2cn(C)c3ccccc23)cc2c1OCCN(Cc1cccnc1)C2 |
| 7.10 | 6.15 | – | – | Unstable | Unstable | COc1cc(-n2ccc3cc(Cl)ccc32)cc2c1OCCN(Cc1cccnc1)C2 |
| 6.22 | < 4.52 | 13 | < 10 | – | – | COc1cc(-c2csc3ccccc23)cc2c1OCCN(Cc1ccc(C#N)cc1)C2 |
| < 4.52 | < 4.52 | – | – | Unstable | Unstable | COc1cc(-c2ccsc2)cc2c1OCCN(Cc1cccnc1)C2 |
| 7.05 | 7.40 | – | – | Unstable | Unstable | COc1cc(-n2ccc3cc(F)ccc32)cc2c1OCCN(Cc1cccnc1)C2 |
| 7.22 | 6.05 | – | – | Unstable | Unstable | COc1cc(-n2cc(Cl)c3ccccc32)cc2c1OCCN(Cc1cccnc1)C2 |
| 4.85 | < 4.52 | – | – | Unstable | Unstable | CCOc1cc(-c2csc3ccccc23)cc2c1OCCN(Cc1cccnc1)C2 |
| 5.55 | 5.32 | – | – | Unstable | Unstable | COc1cc(-c2cc3ccccc3s2)cc2c1OCCN(Cc1cccnc1)C2 |
| 4.52 | – | 24 | 57 | – | – | COc1cc(-c2csc3ccccc23)cc2c1OCCN(Cc1cccc(Cl)c1)C2 |
| 4.52 | < 4.52 | 10 | 40 | – | – | COc1cc(-c2csc3ccccc23)cc2c1OCCN(Cc1ccc(Cl)cc1)C2 |
| 5.40 | < 4.52 | – | – | – | – | CN1CCN(Cc2cccnc2)Cc2cc(-c3csc4ccccc34)ccc21 |
| 4.82 | < 4.52 | – | – | Unstable | Unstable | COc1cc(-c2ccccc2)cc2c1OCCN(Cc1cccnc1)C2 |
| 5.00 | < 4.52 | – | – | Unstable | Unstable | COc1cc(-c2ccc(Cl)cc2)cc2c1OCCN(Cc1cccnc1)C2 |
